Columns and labels:
[1] = test system: HEK-293T; assay: Multiplex assay against HEK293T; format: toxicity, cell-based; settings: human;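 on Population Tubulin-Different-Phenotype (%): share of the cells with healthy nuclei that show this phenotype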
Procedure, shortened: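 Live cells carried four stains from seeding: Hoechst33342, BioTracker Green Microtubule Cytoskeleton Dye, MitoTracker Red and Annexin V Alexa Fluor 680. They were imaged on a CQ1 microscope at 37°C and 5% CO2 after compound addition. Using CellPathfinder machine-learning gating, cells were split into Hoechst high-intensity objects or normal cells, normal cells into healthy, pyknosed or fragmented nuclei, and pyknosed cells into mitotic or apoptotic; tubulin, mitochondrial-mass and membrane-permeability phenotypes are per cents of healthy-nucleus cells.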

[2] = test system: Fibroblast; assay: Incucyte cell viability with human fibroblast; format: toxicity, cell-based; settings: 10 µM, compound concentration 10 uM; further: filed as whole numbers so only -1 and 0 and 1 occur
[3] = 12 h, 1 µM, compound concentration 1 uM, replicate 1
[4] = 12 h, 1 µM, compound concentration 1 uM, replicate 2
[5] = 12 h, 10 µM, compound concentration 10 uM, replicate 1
[6] = 12 h, 10 µM, compound concentration 10 uM, replicate 2
[7] = 24 h, 1 µM, compound concentration 1 uM, replicate 1
[8] = 24 h, 1 µM, compound concentration 1 uM, replicate 2
[9] = 24 h, 10 µM, compound concentration 10 uM, replicate 1
[10] = 24 h, 10 µM, compound concentration 10 uM, replicate 2
[11] = 48 h, 1 µM, compound concentration 1 uM, replicate 1
[12] = 48 h, 1 µM, compound concentration 1 uM, replicate 2
[13] = 48 h, 10 µM, compound concentration 10 uM, replicate 1
[14] = 48 h, 10 µM, compound concentration 10 uM, replicate 2

CNc1oc(-c2cccc3ccccc23)nc1C#N
Population Apoptotic (%) [1, 3]: 59%
Population Fragmented Nuclei (%) [1, 3]: 14%
Population Healthy Nuclei (%) [1, 3]: 60%
Population Hoechst High Intensity Objects (%) [1, 3]: 30%
Population Membrane Permeable-Phenotype (%) [1, 3]: 3%
Population Mitochondria Different-Phenotype (%) [1, 3]: 62%
Population Mitotic Cells (%) [1, 3]: 40%
Population Normal (%) [1, 3]: 69%
Population Pyknosed Nuclei (%) [1, 3]: 25%
Population Tubulin-Different-Phenotype (%) [1, 3]: 31%
Total Cell Count [1, 3]: 276
Population Apoptotic (%) [1, 4]: 14%
Population Fragmented Nuclei (%) [1, 4]: 8%
Population Healthy Nuclei (%) [1, 4]: 61%
Population Hoechst High Intensity Objects (%) [1, 4]: 11%
Population Membrane Permeable-Phenotype (%) [1, 4]: 8%
Population Mitochondria Different-Phenotype (%) [1, 4]: 16%
Population Mitotic Cells (%) [1, 4]: 85%
Population Normal (%) [1, 4]: 88%
Population Pyknosed Nuclei (%) [1, 4]: 29%
Population Tubulin-Different-Phenotype (%) [1, 4]: 12%
Total Cell Count [1, 4]: 270
Population Apoptotic (%) [1, 5]: 41%
Population Fragmented Nuclei (%) [1, 5]: 83%
Population Healthy Nuclei (%) [1, 5]: 15%
Population Hoechst High Intensity Objects (%) [1, 5]: 41%
Population Membrane Permeable-Phenotype (%) [1, 5]: 0%
Population Mitochondria Different-Phenotype (%) [1, 5]: 1%
Population Mitotic Cells (%) [1, 5]: 58%
Population Normal (%) [1, 5]: 58%
Population Pyknosed Nuclei (%) [1, 5]: 1%
Population Tubulin-Different-Phenotype (%) [1, 5]: 0%
Total Cell Count [1, 5]: 2858
Population Apoptotic (%) [1, 6]: 25%
Population Fragmented Nuclei (%) [1, 6]: 86%
Population Healthy Nuclei (%) [1, 6]: 12%
Population Hoechst High Intensity Objects (%) [1, 6]: 47%
Population Membrane Permeable-Phenotype (%) [1, 6]: 4%
Population Mitochondria Different-Phenotype (%) [1, 6]: 2%
Population Mitotic Cells (%) [1, 6]: 75%
Population Normal (%) [1, 6]: 52%
Population Pyknosed Nuclei (%) [1, 6]: 0%
Population Tubulin-Different-Phenotype (%) [1, 6]: 1%
Total Cell Count [1, 6]: 2861
Population Apoptotic (%) [1, 7]: 38%
Population Fragmented Nuclei (%) [1, 7]: 17%
Population Healthy Nuclei (%) [1, 7]: 64%
Population Hoechst High Intensity Objects (%) [1, 7]: 29%
Population Membrane Permeable-Phenotype (%) [1, 7]: 6%
Population Mitochondria Different-Phenotype (%) [1, 7]: 41%
Population Mitotic Cells (%) [1, 7]: 61%
Population Normal (%) [1, 7]: 70%
Population Pyknosed Nuclei (%) [1, 7]: 17%
Population Tubulin-Different-Phenotype (%) [1, 7]: 25%
Total Cell Count [1, 7]: 325
Population Apoptotic (%) [1, 8]: 32%
Population Fragmented Nuclei (%) [1, 8]: 6%
Population Healthy Nuclei (%) [1, 8]: 79%
Population Hoechst High Intensity Objects (%) [1, 8]: 14%
Population Membrane Permeable-Phenotype (%) [1, 8]: 15%
Population Mitochondria Different-Phenotype (%) [1, 8]: 8%
Population Mitotic Cells (%) [1, 8]: 67%
Population Normal (%) [1, 8]: 85%
Population Pyknosed Nuclei (%) [1, 8]: 13%
Population Tubulin-Different-Phenotype (%) [1, 8]: 26%
Total Cell Count [1, 8]: 316
Population Apoptotic (%) [1, 9]: 15%
Population Fragmented Nuclei (%) [1, 9]: 83%
Population Healthy Nuclei (%) [1, 9]: 15%
Population Hoechst High Intensity Objects (%) [1, 9]: 40%
Population Membrane Permeable-Phenotype (%) [1, 9]: 0%
Population Mitotic Cells (%) [1, 9]: 84%
Population Normal (%) [1, 9]: 59%
Population Pyknosed Nuclei (%) [1, 9]: 0%
Population Tubulin-Different-Phenotype (%) [1, 9]: 0%
Total Cell Count [1, 9]: 2556
Population Apoptotic (%) [1, 10]: 13%
Population Fragmented Nuclei (%) [1, 10]: 88%
Population Healthy Nuclei (%) [1, 10]: 10%
Population Hoechst High Intensity Objects (%) [1, 10]: 48%
Population Membrane Permeable-Phenotype (%) [1, 10]: 4%
Population Mitochondria Different-Phenotype (%) [1, 10]: 1%
Population Mitotic Cells (%) [1, 10]: 86%
Population Normal (%) [1, 10]: 51%
Population Pyknosed Nuclei (%) [1, 10]: 1%
Population Tubulin-Different-Phenotype (%) [1, 10]: 3%
Total Cell Count [1, 10]: 2734
Population Apoptotic (%) [1, 11]: 39%
Population Fragmented Nuclei (%) [1, 11]: 14%
Population Healthy Nuclei (%) [1, 11]: 78%
Population Hoechst High Intensity Objects (%) [1, 11]: 32%
Population Membrane Permeable-Phenotype (%) [1, 11]: 2%
Population Mitochondria Different-Phenotype (%) [1, 11]: 17%
Population Mitotic Cells (%) [1, 11]: 60%
Population Normal (%) [1, 11]: 67%
Population Pyknosed Nuclei (%) [1, 11]: 7%
Population Tubulin-Different-Phenotype (%) [1, 11]: 17%
Total Cell Count [1, 11]: 470
Population Apoptotic (%) [1, 12]: 18%
Population Fragmented Nuclei (%) [1, 12]: 8%
Population Healthy Nuclei (%) [1, 12]: 84%
Population Hoechst High Intensity Objects (%) [1, 12]: 14%
Population Membrane Permeable-Phenotype (%) [1, 12]: 7%
Population Mitochondria Different-Phenotype (%) [1, 12]: 3%
Population Mitotic Cells (%) [1, 12]: 81%
Population Normal (%) [1, 12]: 85%
Population Pyknosed Nuclei (%) [1, 12]: 6%
Population Tubulin-Different-Phenotype (%) [1, 12]: 14%
Total Cell Count [1, 12]: 536
Population Apoptotic (%) [1, 13]: 15%
Population Fragmented Nuclei (%) [1, 13]: 82%
Population Healthy Nuclei (%) [1, 13]: 16%
Population Hoechst High Intensity Objects (%) [1, 13]: 43%
Population Membrane Permeable-Phenotype (%) [1, 13]: 0%
Population Mitochondria Different-Phenotype (%) [1, 13]: 0%
Population Mitotic Cells (%) [1, 13]: 85%
Population Normal (%) [1, 13]: 56%
Population Pyknosed Nuclei (%) [1, 13]: 1%
Population Tubulin-Different-Phenotype (%) [1, 13]: 0%
Total Cell Count [1, 13]: 2084
Population Apoptotic (%) [1, 14]: 16%
Population Fragmented Nuclei (%) [1, 14]: 84%
Population Healthy Nuclei (%) [1, 14]: 14%
Population Hoechst High Intensity Objects (%) [1, 14]: 52%
Population Membrane Permeable-Phenotype (%) [1, 14]: 1%
Population Mitotic Cells (%) [1, 14]: 83%
Population Normal (%) [1, 14]: 47%
Population Tubulin-Different-Phenotype (%) [1, 14]: 1%
Total Cell Count [1, 14]: 2135
Growth Rate ([2]; 0 h, replicate number 1, timepoint 0 hours): 0
Growth Rate ([2]; 6 h, replicate number 2, timepoint 6 hours): 1

— ChEMBL document CHEMBL4689842, “EUbOPEN Chemogenomics Library wave 1” (2021)
